The nature of series [1]: Ratio of drug level in brain to plasma of mouse at 30 mg/kg, po measured at 3 hrs post dose. The class given is ADME, organism-based. The note with it: read-out: BPR. Summed up:
(§1)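 Young mice given a single oral dose of 30 mg/kg. Total brain and plasma drug levels were measured 3 h post-dose and the brain/plasma ratio derived.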

A short description of series [2]: Drug uptake in mouse brain at 30 mg/kg, po measured after 3 hrs. The class given is ADME, organism-based. The note with it: read-out: Drug uptake. Summed up: as §1
The nature of series [3]: Plasma concentration in mouse at 30 mg/kg, po measured after 3 hrs. The class given is ADME, organism-based. The procedure, abridged:
as §1

Series [4] is described as follows: Metabolic stability in rat liver microsomes assessed as compound remaining at 0.5 uM measured after 10 mins. It is filed as ADME, Microsome. Conditions: read-out: Stability. The procedure, abridged:
(§2)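 Test compound at 0.5 µM incubated 10 min with mouse, rat or human liver microsomes. Read-out is percent of parent compound remaining.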
A general note: Liver microsomes are vesicles of endoplasmic reticulum, rich in cytochrome P450 enzymes.

The target in a further series is Beta-secretase 1 (Homo sapiens, UniProt P56817). Kind of series: Inhibition of BACE1 in human H4 cells expressing swedish mutant APP751 assessed as reduction in amyloid beta level measured after 19 hrs. It is filed as cell-based.
The nature of series [5]: Metabolic stability in mouse liver microsomes assessed as compound remaining at 0.5 uM measured after 10 mins. It is filed as ADME, Microsome. Conditions: read-out: Stability. The procedure, abridged:
as §2

Series [6] in a line: Metabolic stability in human liver microsomes assessed as compound remaining at 0.5 uM measured after 10 mins. The class given is ADME, Microsome. Conditions: read-out: Stability. The procedure, abridged:
as §2

pIC50: −log10 of the molar value.

One may read the pIC50 as the IC50 on a negative log10 scale, so that one unit is a factor of ten.

Beta-secretase 1, sequence (P56817 whole entry): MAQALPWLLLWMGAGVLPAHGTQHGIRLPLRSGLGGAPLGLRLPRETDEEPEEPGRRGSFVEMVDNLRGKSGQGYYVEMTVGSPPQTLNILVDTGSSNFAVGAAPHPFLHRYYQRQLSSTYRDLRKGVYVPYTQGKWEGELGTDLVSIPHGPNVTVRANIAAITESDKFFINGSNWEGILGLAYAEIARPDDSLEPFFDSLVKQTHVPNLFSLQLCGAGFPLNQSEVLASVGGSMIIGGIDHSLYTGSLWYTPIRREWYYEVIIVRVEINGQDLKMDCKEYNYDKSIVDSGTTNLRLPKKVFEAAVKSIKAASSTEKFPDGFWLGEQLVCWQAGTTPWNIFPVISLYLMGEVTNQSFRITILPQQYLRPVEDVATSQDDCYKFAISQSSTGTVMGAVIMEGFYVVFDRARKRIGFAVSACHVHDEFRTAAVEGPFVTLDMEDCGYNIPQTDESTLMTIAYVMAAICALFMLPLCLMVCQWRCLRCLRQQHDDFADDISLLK

With `Cc1noc(C)c1[C@@H]1C[C@@](C)(c2cc(-c3cncnc3)c(F)cc2F)N=C(N)S1`, the Kp at 3 h in series [1] turned out to be 0.08. The concentration at 3 h in series [2] amounted to 0.58 µM; in series [3] it was 7.4 µM.

Consider `Cc1noc(-c2ccccc2)c1[C@@H]1C[C@@](C)(c2ccc(F)cc2F)N=C(N)S1`, for which the remaining at 10 min, 0.5 µM came out at 20% in series [4], 6% in series [5] and 39% in series [6]. Further, the pIC50 at Beta-secretase 1 was 6.64.

Regarding `Cc1onc(-c2ccc(F)cc2)c1[C@@H]1C[C@@](C)(c2ccc(F)cc2F)N=C(N)S1`, the remaining at 10 min, 0.5 µM in series [4] is 35%; in series [5] it was 23%; in series [6], 24%. In addition, the pIC50 on Beta-secretase 1 is 6.49.

In the case of `Cc1noc(C)c1[C@@H]1C[C@@](C)(c2sccc2Cl)N=C(N)S1`, the remaining at 10 min, 0.5 µM came to 12% in series [4], 21% in series [5] and 11% in series [6]. Moreover, the negative-log IC50 (pIC50) at Beta-secretase 1 is 6.52.

In the case of `Cc1nocc1[C@@H]1C[C@@](C)(c2ccc(F)cc2F)N=C(N)S1`, the remaining at 10 min, 0.5 µM in series [4] was found to be 77%; in series [5], 80%; in series [6], 65%. In addition, the pIC50 at Beta-secretase 1 is 6.52.

For `CCc1noc(C)c1[C@@H]1C[C@@](C)(c2ccc(F)cc2F)N=C(N)S1`, the results for the remaining at 10 min, 0.5 µM in series [4], in series [5] and in series [6] were 59%, 41% and 21%, respectively. In addition, the pIC50 at Beta-secretase 1 was 6.60.

With `Cc1noc(C)c1[C@@H]1C[C@@](C)(c2ccccc2)N=C(N)S1`, the remaining at 10 min, 0.5 µM was determined as 81% in series [4], 78% in series [5] and 86% in series [6]. Also, the pIC50 on Beta-secretase 1 was 6.32.

On to `Cc1onc(-c2ccccc2)c1[C@@H]1C[C@@](C)(c2ccc(F)cc2F)N=C(N)S1`, for which the values for the remaining at 10 min, 0.5 µM in series [4], in series [5] and in series [6] were 13%, 12% and 38%, respectively. On Beta-secretase 1, the pIC50 is 6.80.

(Values after ChEMBL document CHEMBL4428078, “Discovery of S3-Truncated, C-6 Heteroaryl Substituted Aminothiazine β-Site APP Cleaving Enzyme-1 (BACE1) Inhibitors” (J Med Chem, 2016).)
